# Columns and labels:
# [1] = tested on: A2780; experiment: Concentration required to inhibit the cell growth by 50 % after 96 hr […].; type: functional, cell-based; settings: Homo sapiens, A2780, 96 h
# Procedure, shortened: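 A2780 cells in DMEM with 10% FCS, glutamine, insulin and hydrocortisone, plated at (0.1–5) × 10³ per well and attached overnight. DMSO stocks (≤0.5% v/v) were diluted in pH 7.0 buffer. Continuous drug exposure for 96 h. TCA fixation, sulforhodamine B staining, Tris solubilization, absorbance at 540 nm. IC50 taken against solvent-treated drug-free controls.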
# [2] = tested on: L1210; experiment: Concentration required to inhibit the cell growth by 50 % after 48 hr in L1210 leukemic cells.; type: functional, cell-based; settings: Mus musculus, L1210, 48 h
# Procedure, shortened: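 Mouse L1210 leukemia cells at 5 × 10³ cells/mL. Exposed to drug for 48 h at 37 °C; stocks held ≤0.5% v/v DMSO. Surviving cells were counted with a Coulter counter against drug-free controls to give IC50. Run in duplicate.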
# [3] = tested on: Nucleic Acid; experiment: Inhibitory concentration against DNA-bound ethidium for cytotoxicity; type: functional
# [4] = tested on: Nucleic Acid; experiment: Inhibitory concentration against ethidium in DNA-binding assay with [poly(dA-dT)]2 (synthetic oligonucleotide); type: nucleic-acid assay
# Procedure, shortened: (§1)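 Quenching of DNA-bound ethidium at pH 5.0 (9.3 mM NaCl, 2 mM NaOAc, 0.1 mM EDTA, ionic strength 0.01 M). Synthetic DNA 20 μM with 2 μM ethidium bromide, 20 °C. Drug added serially from about 5 mM DMSO stock. Excitation 546 nm, emission 595 nm. Q is the drug concentration giving 50% fluorescence loss, mean of three.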
# [5] = tested on: Nucleic Acid; experiment: Inhibitory concentration against ethidium in DNA-binding assay with [poly(dG-dC)]2 (synthetic oligonucleotide); type: nucleic-acid assay; procedure, shortened: as §1
# [6] = tested on: Calf thymus DNA; experiment: Inhibitory concentration against ethidium in DNA-binding assay; type: nucleic-acid assay; settings: Bos taurus
# Procedure, shortened: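 Ethidium displacement from CT-DNA at pH 5.0 (9.3 mM NaCl, 2 mM NaOAc, 0.1 mM EDTA), with 1.26 μM ethidium bromide and 1 μM CT-DNA, 20 °C. Drug added serially from about 5 mM DMSO stock. Excitation 546 nm, emission 595 nm. CC50 is the concentration halving bound-ethidium fluorescence, mean of three.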
# [7] = tested on: Calf thymus DNA; experiment: Induced change in DNA-biphasic melting (deltaTm) with calf thymus DNA at […]; type: functional; settings: Bos taurus
# Procedure, shortened: (§2)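 Thermal denaturation in stoppered quartz cuvettes. DNA in 10 mM sodium phosphate, 1 mM EDTA, at pH 6.00 (CT-DNA, poly(dA-dT), poly(dG-dC)) or pH 7.00 (CT-DNA only). Working DNA 100 μM; ligand added in DMSO to 20 μM final (drug:DNA 1:5). DMSO up to 6.25% v/v, with linear correction. Heated at 1 °C/min and followed by A260. ΔTm is ligand minus drug-free control, mean of three.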
# [8] = tested on: Nucleic Acid; experiment: Induced change in DNA-melting (deltaTm) with [poly(dA-dT)]2 at […]; type: functional; procedure, shortened: as §2
# [9] = tested on: Nucleic Acid; experiment: Induced change in DNA-melting (deltaTm) with [poly(dG-dC)]2 at […]; type: functional; procedure, shortened: as §2
# [10] = tested on: Calf thymus DNA; experiment: Change in DNA-melting (deltaTm) with calf thymus DNA at pH 7.0; type: functional; settings: Bos taurus; procedure, shortened: as §2
# [11] = tested on: Calf thymus DNA; experiment: Change in DNA-melting (deltaTm) with calf thymus DNA at […]; type: functional; settings: Bos taurus; procedure, shortened: as §2
# [12] = tested on: Calf thymus DNA; experiment: Induced change in DNA-biphasic melting (deltaTm) with calf thymus DNA at pH 7.0; type: functional; settings: Bos taurus; procedure, shortened: as §2
# [13] = tested on: Calf thymus DNA; experiment: (§3) Induced change in DNA-melting (deltaTm) with calf thymus DNA at pH 7.0; type: nucleic-acid assay; settings: Bos taurus; procedure, shortened: as §2
# [14] = tested on: Calf thymus DNA; experiment: as §3; type: functional; settings: Bos taurus; procedure, shortened: as §2
# [15] = tested on: L1210; experiment: Inhibitory concentration against L1210 leukemic cell proliferation over 24 hr; settings: Mus musculus, L1210, 24 h
# [16] = tested on: Nucleic Acid; experiment: Induced change in DNA-melting (deltaTm) with [poly(dA-dT)]2 at pH 65.0; type: functional; procedure, shortened: as §2
# [17] = tested on: Calf thymus DNA; experiment: Induced change in DNA-melting (deltaTm) with calf thymus DNA at […]; type: functional; settings: Bos taurus; procedure, shortened: as §2
Structure (SMILES),IC50 [1],IC50 [2],Q [4],Q [5],Q [6],Tm shift [13],IC50 [15],CC50 [3],Tm shift [7],Tm shift [8],Tm shift [9],Tm shift [10],Tm shift [11],Tm shift [12],Tm shift [14],Tm shift degreeC [16],Tm shift [17]
Cc1nc(-c2c3ccccc3nc3ccccc23)sc1CCO,> 100 µM,,22 µM,19 µM,21 µM,,,190 µM,,0.7 °C,< 0.2 °C,< 0.2 °C,1 °C,,,,
Nc1ccc2c(=O)c3ccc(N)cc3[nH]c2c1,> 100 µM,67 µM,,,,,,,,,,,,,,,
O=C(OCCN1CCOCC1)c1ccc(/N=N/Nc2ccc(C(=O)OCCN3CCOCC3)cc2)cc1,,> 100 µM,14 µM,17 µM,15 µM,,,6.8 µM,,,,,3.6 °C,,1.4 °C,,
COc1cc(NS(C)(=O)=O)ccc1Nc1c2ccccc2nc2ccccc12 [AMSACRINE],0.1 µM,,25 µM,4.5 µM,3.8 µM,,0.05 µM,8.9 µM,,4 °C,,1 °C,,,,,
c1ccc2nc3ccccc3cc2c1 [ACRIDINE],> 100 µM,45 µM,26 µM,22 µM,24 µM,,,142 µM,,0.7 °C,0.8 °C,0.7 °C,1.7 °C,,,,
N=C(N)c1ccc(/N=N/Nc2ccc(C(=N)N)cc2)cc1 [DIMINAZENE],,32 µM,5 µM,19 µM,9 µM,,,4.4 µM,,,,7.9 °C,9.3 °C,,,,
c1ccc(-c2c3ccccc3nc3ccccc23)cc1,> 100 µM,80 µM,23 µM,18 µM,22 µM,,,175 µM,,,0.4 °C,0.4 °C,1.3 °C,,,0.6 °C,
Nc1ccc2c(-c3ccccc3)c3ccc(N)cc3nc2c1,1.2 µM,2 µM,22 µM,16 µM,19 µM,,,,,20.3 °C,3.3 °C,6.9 °C,11.7 °C,,,,
O=C(OCCN1CCCCC1)c1ccc(/N=N/Nc2ccc(C(=O)OCCN3CCCCC3)cc2)cc1,,> 100 µM,11 µM,14 µM,13 µM,7.7 °C,,5.7 µM,,,,,14.5 °C,,,,
Nc1ccc2cc3ccc(N)cc3nc2c1 [PROFLAVINE],0.47 µM,2.7 µM,24 µM,14 µM,20 µM,,,,,24.4 °C,7 °C,11.5 °C,,,,,16.4 °C

# Continued, in another order:
IC50 [1],IC50 [2],Q [4],Q [5],Q [6],Tm shift [13],IC50 [15],Structure (SMILES),CC50 [3],Tm shift [7],Tm shift [8],Tm shift [9],Tm shift [10],Tm shift [11],Tm shift [12],Tm shift [14],Tm shift degreeC [16],Tm shift [17]
5.3 µM,28 µM,21 µM,36 µM,26 µM,,,Cc1nc(-c2c3ccccc3nc3ccccc23)sc1CCOC(=O)c1ccc(N/N=N/c2ccc(C(N)=O)cc2)cc1,96 µM,,,,,,,,,
2.6 µM,32 µM,17 µM,39 µM,28 µM,,,Cc1nc(-c2c3ccccc3nc3ccccc23)sc1CCOC(=O)c1ccc(N/N=N/c2ccc(C(=O)OCCN3CCOCC3)cc2)cc1,6.1 µM,2.4 °C,0.9 °C,,,,,,,
16 µM,66 µM,12 µM,31 µM,18 µM,,,Cc1nc(-c2c3ccccc3nc3ccccc23)sc1CCOC(=O)c1ccc(N/N=N/c2ccc(C(=N)N)cc2)cc1,2.9 µM,,2.4 °C,,,,,,,
3.5 µM,3.4 µM,15 µM,45 µM,26 µM,,,Cc1nc(-c2c3ccccc3nc3ccccc23)sc1CCOC(=O)c1ccc(N/N=N/c2ccc(C(=O)OCCN3CCCC3)cc2)cc1,2.8 µM,,1.5 °C,0.3 °C,1.4 °C,2.9 °C,,,,
3.1 µM,3.2 µM,16 µM,66 µM,35 µM,,,Cc1nc(-c2c3ccccc3nc3ccccc23)sc1CCOC(=O)c1ccc(/N=N/Nc2ccc(C(=O)OCCN(C)C)cc2)cc1,3.6 µM,3 °C,1.7 °C,< 0.2 °C,,,1.8 °C,,,
3.9 µM,6.2 µM,14 µM,52 µM,27 µM,1.5 °C,,Cc1nc(-c2c3ccccc3nc3ccccc23)sc1CCOC(=O)c1ccc(N/N=N/c2ccc(C(=O)OCCN3CCCCC3)cc2)cc1,3.2 µM,,1.9 °C,0.2 °C,,2.4 °C,,,,
3.8 µM,3 µM,14 µM,34 µM,17 µM,,,Cc1nc(-c2c3ccccc3nc3ccccc23)sc1CCOC(=O)c1ccc(/N=N/Nc2cccc(C(=O)OCCN(C)C)c2)cc1,1.2 µM,2.1 °C,1.6 °C,< 0.2 °C,,,,,,
> 100 µM,100 µM,19 µM,33 µM,25 µM,,,CC(=O)c1ccc(N/N=N/c2ccc(C(=O)OCCc3sc(-c4c5ccccc5nc5ccccc45)nc3C)cc2)cc1,123 µM,,,,,,,,,
> 100 µM,,24 µM,17 µM,20 µM,,,Cc1nc(-c2c3ccccc3nc3ccccc23)sc1CCOC(=O)c1ccc(N)cc1,230 µM,,0.8 °C,,0.4 °C,1.1 °C,,,,

# Source: ChEMBL document CHEMBL1128748, “Novel acridine-triazenes as prototype combilexins: synthesis, DNA binding, and biological activity” (J Med Chem, 1995)
